Source: ChEMBL document CHEMBL1137389, “Synthesis and biological properties of novel, uracil-containing histone deacetylase inhibitors” (J Med Chem, 2006)
Active and inactive are the calls of the source. The rule behind the calls is not given here.

How the values were obtained:
U-937 [1] = assay: Induction of apoptosis in U937 cells at 5 uM by AnnexinV/PI double staining; format: functional
Method in brief: (§1)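 U937 cells exposed 48 h at 1 or 5 µM; apoptosis read by Annexin V/propidium iodide double staining and FACS.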

Histone deacetylase 1 = Histone deacetylase 1 (Mus musculus, UniProt O09106); assay: Inhibition of mouse HDAC1
Chain of Histone deacetylase 1 (O09106 whole entry): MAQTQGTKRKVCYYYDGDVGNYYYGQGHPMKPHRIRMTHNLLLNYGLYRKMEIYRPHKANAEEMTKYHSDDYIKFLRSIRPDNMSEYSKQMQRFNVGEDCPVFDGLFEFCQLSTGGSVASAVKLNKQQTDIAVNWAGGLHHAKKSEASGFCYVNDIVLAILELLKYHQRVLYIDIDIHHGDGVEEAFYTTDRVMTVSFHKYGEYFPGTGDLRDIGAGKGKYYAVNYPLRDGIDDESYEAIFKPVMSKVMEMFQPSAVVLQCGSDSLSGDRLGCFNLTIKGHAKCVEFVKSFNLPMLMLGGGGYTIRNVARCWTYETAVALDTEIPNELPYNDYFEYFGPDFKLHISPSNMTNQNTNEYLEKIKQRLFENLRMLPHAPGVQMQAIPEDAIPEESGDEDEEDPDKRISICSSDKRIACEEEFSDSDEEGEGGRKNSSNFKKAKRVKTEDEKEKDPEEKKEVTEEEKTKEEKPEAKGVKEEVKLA

[2] = target: Histone deacetylase 1 (Homo sapiens) (UniProt Q13547); assay: Inhibition of HDAC1 in U937 cell at 5 uM; settings: U-937
Chain of Histone deacetylase 1 (Homo sapiens) (Q13547 whole entry): as the sequence (O09106 whole entry) above, with K8R, E399D, D424E counted along it
Method in brief: (§2)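 HDAC1 immunoprecipitated overnight at 4 °C from U937 lysates (1000 µg extract, anti-HDAC1; IgG negative control); 10 µL IP incubated overnight at 37 °C with 120 000 CPM [3H]acetyl-histone H4 peptide on streptavidin beads in HDAC buffer ± inhibitor (5 µM); released radioactivity by scintillation counting; quadruplicate.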

Histone deacetylase HD2 = target: T1, Histone deacetylase HD2 (Zea mays, UniProt Q94F81); assay: Inhibition of maize HD2
T1 sequence (Q94F81 whole entry): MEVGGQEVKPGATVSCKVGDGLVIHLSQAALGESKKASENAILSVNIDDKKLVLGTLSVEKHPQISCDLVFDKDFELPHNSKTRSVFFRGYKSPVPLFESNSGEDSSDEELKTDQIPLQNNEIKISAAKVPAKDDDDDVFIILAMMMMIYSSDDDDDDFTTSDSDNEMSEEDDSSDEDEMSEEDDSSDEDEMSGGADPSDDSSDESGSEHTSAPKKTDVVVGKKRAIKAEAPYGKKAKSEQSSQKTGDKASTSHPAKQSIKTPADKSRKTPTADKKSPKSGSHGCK

Histone deacetylase HD1B = Histone deacetylase HD1B (Zea mays, UniProt Q9ZTP8); assay: Inhibition of maize HD1B
Chain of Histone deacetylase HD1B (Q9ZTP8 whole entry): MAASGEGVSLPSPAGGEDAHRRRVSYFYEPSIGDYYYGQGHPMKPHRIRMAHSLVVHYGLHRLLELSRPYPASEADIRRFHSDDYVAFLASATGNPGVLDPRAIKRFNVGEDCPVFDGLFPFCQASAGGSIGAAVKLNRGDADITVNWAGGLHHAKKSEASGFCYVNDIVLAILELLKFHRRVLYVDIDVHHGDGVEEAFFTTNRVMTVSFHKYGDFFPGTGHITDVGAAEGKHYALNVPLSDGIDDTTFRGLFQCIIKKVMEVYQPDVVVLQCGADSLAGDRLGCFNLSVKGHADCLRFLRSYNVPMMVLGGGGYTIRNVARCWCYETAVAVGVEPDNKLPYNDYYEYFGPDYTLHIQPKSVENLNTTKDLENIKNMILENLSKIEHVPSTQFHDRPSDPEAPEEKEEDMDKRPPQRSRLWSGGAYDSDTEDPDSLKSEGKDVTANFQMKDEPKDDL

[3] = target: Histone deacetylase 4 (Homo sapiens) (UniProt P56524); assay: Inhibition of HDAC4 in ZR75.1 cell at 5 uM; settings: ZR-75-1
Chain of Histone deacetylase 4 (Homo sapiens) (P56524 whole entry): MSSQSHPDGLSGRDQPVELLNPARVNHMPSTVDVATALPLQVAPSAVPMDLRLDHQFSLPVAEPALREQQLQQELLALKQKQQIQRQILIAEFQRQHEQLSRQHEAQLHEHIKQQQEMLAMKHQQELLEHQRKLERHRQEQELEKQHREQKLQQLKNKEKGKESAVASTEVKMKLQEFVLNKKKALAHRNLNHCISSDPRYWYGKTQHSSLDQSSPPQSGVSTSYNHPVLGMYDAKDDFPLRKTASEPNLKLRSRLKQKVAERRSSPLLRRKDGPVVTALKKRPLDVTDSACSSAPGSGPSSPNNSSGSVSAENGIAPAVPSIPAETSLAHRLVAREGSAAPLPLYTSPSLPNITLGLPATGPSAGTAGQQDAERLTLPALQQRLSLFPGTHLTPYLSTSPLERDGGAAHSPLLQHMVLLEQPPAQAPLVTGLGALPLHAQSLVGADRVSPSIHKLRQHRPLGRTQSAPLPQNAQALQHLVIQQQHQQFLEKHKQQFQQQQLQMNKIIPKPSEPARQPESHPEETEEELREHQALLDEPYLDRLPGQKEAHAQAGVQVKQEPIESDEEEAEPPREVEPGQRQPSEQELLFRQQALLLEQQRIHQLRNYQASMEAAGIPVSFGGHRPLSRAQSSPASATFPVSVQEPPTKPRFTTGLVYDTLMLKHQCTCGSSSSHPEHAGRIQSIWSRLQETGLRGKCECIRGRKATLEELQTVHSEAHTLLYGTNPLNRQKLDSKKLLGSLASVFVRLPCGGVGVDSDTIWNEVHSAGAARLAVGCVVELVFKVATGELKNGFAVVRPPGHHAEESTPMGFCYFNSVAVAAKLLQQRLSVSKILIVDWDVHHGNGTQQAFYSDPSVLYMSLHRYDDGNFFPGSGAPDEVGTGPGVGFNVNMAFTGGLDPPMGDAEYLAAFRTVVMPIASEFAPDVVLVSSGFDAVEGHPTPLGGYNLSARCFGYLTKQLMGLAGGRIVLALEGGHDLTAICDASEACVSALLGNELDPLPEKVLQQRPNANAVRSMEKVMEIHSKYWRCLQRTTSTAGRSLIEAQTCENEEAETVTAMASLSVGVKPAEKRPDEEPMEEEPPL
Method in brief: as §2, with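 “HDAC4” for “HDAC1”, “ZR-75.1 breast cancer” for “U937”, “anti-HDAC4;” for “anti-HDAC1;”, “µM);” for “µM); released radioactivity by”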

U-937 [4] = assay: Induction of H3 histone acetylation in U937 cells by Western blot analysis at 5 uM; format: functional, cell-based; settings: Homo sapiens
U-937 [5] = assay: Induction of alpha-tubulin acetylation in U937 cells by Western blot analysis; format: functional, cell-based; settings: Homo sapiens
Method in brief: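 Western blot of U937 total protein extracts (25 µg) on 10% polyacrylamide gel, probed for acetylated alpha-tubulin (1:500); total ERKs used as loading control.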

Zea mays [6] = assay: Selectivity for HD1A class II HDAC over HD1B class I HDAC
U-937 [7] = assay: Induction of granulocytic differentiation of U937 cells measured as CD11c expression level after 48 hrs at 5 uM; format: functional, Homo sapiens
Method in brief: (§3)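 Granulocytic differentiation: U937 cells treated 48 h at 1 or 5 µM, stained with PE-conjugated anti-CD11c (PE mouse IgG1 control) 30 min at 4 °C in dark, resuspended in PBS with PI 0.25 µg/mL; FACS, PI-positive cells excluded; percent CD11c-positive PI-negative cells reported.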

U-937 [8] = assay: Induction of granulocytic differentiation of U937 cells measured as CD11c expression level after 48 hrs at 1 uM; format: functional, Homo sapiens; method in brief: as §3
U-937 [9] = assay: Cell cycle arrest in U937 cells by accumulation at S/G2/M phase at 5 uM after 24 hrs; settings: Homo sapiens
U-937 [10] = assay: Induction of apoptosis in U937 cells at 1 uM by AnnexinV/PI double satining; format: functional, Homo sapiens; method in brief: as §1
U-937 [11] = assay: Cell cycle arrest in U937 cells by accumulation at G1 phase at 5 uM after 24 hrs; format: functional, cell-based; settings: Homo sapiens
Method in brief: (§4)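 U937 cells (RPMI, 10% FCS, kept at 200 000 cells/mL) treated 24 h at 1 or 5 µM (DMSO stocks); 2.5 × 10^5 cells resuspended in hypotonic buffer (0.1% Triton X-100, 0.1% sodium citrate, 50 µg/mL PI, RNAse A), 30 min dark; DNA content by flow cytometry; experiments performed three times.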

U-937 [12] = assay: Antiproliferative activity against U937 cells at 5 uM; format: functional, cell-based; settings: Homo sapiens
Method in brief: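 U937 cells seeded at 200 000 cells/mL in RPMI/10% FCS with vehicle or inhibitor at 5 µM; living cells counted every 24 h by Trypan Blue exclusion; data plotted after three days; triplicate.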

U-937 [13] = assay: Cell cycle arrest in U937 cells by accumulation at G1 phase at 1 uM after 24 hrs; format: functional, cell-based; settings: Homo sapiens; method in brief: as §4
[14] = target: T2, Histone deacetylase HD2 (Zea mays) (UniProt Q94F81); assay: Inhibition of maize HD2 at 20.9 uM
T2 sequence (whole entry): T1 sequence (Q94F81 whole entry)

Zea mays [15] = assay: Inhibition of maize HD1A at 20.9 uM
[16] = target: Histone deacetylase HD1B (Zea mays) (UniProt Q9ZTP8); assay: Inhibition of maize HD1B at 20.9 uM
Chain of Histone deacetylase HD1B (Zea mays) (Q9ZTP8 as listed by the source): as the sequence (Q9ZTP8 whole entry) above

SMILES | IC50 (Histone deacetylase HD2) [nM] | IC50 (Histone deacetylase HD1B) [nM] | also measured
O=C(CCCCSc1nc(-c2ccccc2)cc(=O)[nH]1)NO | 8 | 10 | Activity (U-937 [1]; Homo sapiens): inactive; IC50 (Histone deacetylase 1): 40 nM; inhibition [2]: 46%; inhibition [3]: 0%; Activity (U-937 [4]): Active; Activity (U-937 [5]): Active
O=C(CCCCCSc1nc(O)cc(C(c2ccccc2)c2ccccc2)n1)NO | – | – | Activity (U-937 [1]; Homo sapiens): inactive
O=C(CCCCCSc1nc(C(c2ccccc2)c2ccccc2)cc(=O)[nH]1)NO | 52 | 58 | –
O=C(CCCCCSc1nc(-c2ccccc2)cc(=O)[nH]1)NO | – | 19 | Selectivity ratio (Zea mays [6]): > 3
O=C(CCCCCSc1nc(Cc2ccccc2)cc(=O)[nH]1)NO | – | 18 | Activity (U-937 [1]; Homo sapiens): inactive; IC50 (Histone deacetylase 1): 103 nM; Activity (U-937 [7]): 30%
CC(c1ccccc1)c1cc(=O)[nH]c(SCCCCCC(=O)NO)n1 (stereo not drawn) | 9 | 92 | IC50 (Histone deacetylase 1): 121 nM
O=C(CCCCCCCSc1nc(CCc2ccccc2)cc(=O)[nH]1)NO | 90 | 62 | –
O=C(/C=C/c1ccccc1CSc1nc(O)cc(-c2ccccc2)n1)NO | 367 | 780 | –
O=C(CCCCCCC(=O)Nc1ccccc1)NO [VORINOSTAT] | – | – | Activity (U-937 [1]): 98%; Activity (U-937 [8]): 48%; Activity (U-937 [7]): 32%; Activity (U-937 [9]): Active
O=C(CCCCCCCSc1nc(-c2ccccc2)cc(=O)[nH]1)NO | 42 | 89 | –
O=C(CCSc1nc(O)cc(CCc2ccccc2)n1)NO | 37 | 60 | –
O=C(CCCCCSc1nc(C2(c3ccccc3)CC2)cc(=O)[nH]1)NO | 62 | 47 | –
O=C(CCCCCCSc1nc(-c2ccccc2)cc(=O)[nH]1)NO | 38 | 48 | –
O=C(/C=C/c1ccc(CSc2nc(O)cc(-c3ccccc3)n2)cc1)NO | 23 | 112 | Activity (U-937 [10]): 8.8%; Activity (U-937 [1]; Homo sapiens): inactive; IC50 (Histone deacetylase 1): 34 nM; inhibition [2]: 94%; inhibition [3]: 14%; Activity (U-937 [8]): 42.5%; Activity (U-937 [7]): 46%; Activity (U-937 [4]): Active; Activity (U-937 [11]): Active; Activity (U-937 [12]): Active
O=C(/C=C/c1ccc(CSc2nc(O)cc(Cc3ccccc3)n2)cc1)NO | 80 | 73 | Activity (U-937 [1]; Homo sapiens): inactive; IC50 (Histone deacetylase 1): 110 nM; Activity (U-937 [8]): 30%; Activity (U-937 [7]): 33%
O=C(CCCCCCSc1nc(O)cc(-c2ccccc2)n1)NO | – | – | Selectivity ratio (Zea mays [6]): > 3

SMILES | IC50 (Histone deacetylase HD2) [nM] | IC50 (Histone deacetylase HD1B) [nM] | also measured
O=C(CCCSc1nc(O)cc(-c2ccccc2)n1)NO | 27 | 31 | –
O=C(/C=C/c1cccc(CSc2nc(O)cc(-c3ccccc3)n2)c1)NO | 17 | 64 | Activity (U-937 [13]): Active; Activity (U-937 [1]; Homo sapiens): inactive; IC50 (Histone deacetylase 1): 57 nM; Activity (U-937 [7]): 33%; Activity (U-937 [4]): Active; Activity (U-937 [11]): Active; Activity (U-937 [12]): Active
CCC(c1ccccc1)c1cc(=O)[nH]c(SCCCCCC(=O)NO)n1 (stereo not drawn) | 32 | 31 | –
O=C(CCCCCCSc1nc(CCc2ccccc2)cc(=O)[nH]1)NO | 83 | 62 | –
O=C(CCSc1nc(-c2ccccc2)cc(=O)[nH]1)NO | 822 | 890 | –
O=C(CCCCSc1nc(O)cc(CCc2ccccc2)n1)NO | – | – | Selectivity ratio (Zea mays [6]): > 3
COC(c1ccccc1)c1cc(O)nc(SCCCCCC(=O)NO)n1 (stereo not drawn) | 82 | 79 | –
O=C(/C=C/c1cccc(CSc2nc(O)cc(Cc3ccccc3)n2)c1)NO | 41 | 42 | Activity (U-937 [10]): 8%; Activity (U-937 [1]; Homo sapiens): inactive; IC50 (Histone deacetylase 1): 90 nM
O=C(/C=C/Sc1nc(O)cc(-c2ccccc2)n1)NO | – | – | inhibition [14]: 0%; inhibition (Zea mays [15]): 0%; inhibition [16]: 0%
CC(/C=C/C(=O)NO)=C\[C@@H](C)C(=O)c1ccc(N(C)C)cc1 [TRICHOSTATIN] | – | 0.4 | –
O=C(CCCCSc1nc(CCc2ccccc2)cc(=O)[nH]1)NO | 40 | 46 | –
O=C(CCCCCCCSc1nc(O)cc(-c2ccccc2)n1)NO | – | – | Selectivity ratio (Zea mays [6]): > 3
O=C(CCCSc1nc(O)cc(CCc2ccccc2)n1)NO | 205 | 170 | –
O=C(/C=C/c1ccccc1CSc1nc(O)cc(Cc2ccccc2)n1)NO | 760 | 1060 | –
O=C(/C=C/Sc1nc(O)cc(CCc2ccccc2)n1)NO | 41000 | 96000 | –
